Measurements collected from several papers.
Protocols differ between the studies behind these lines.
Target: 5'-AMP-activated protein kinase catalytic subunit alpha-2 (PRKAA2, Homo sapiens, UniProt P54646)

Compound	effect on	technique	concentration	remaining binding
CN(C)c1ncnc(-c2ccc3nc(Nc4cc(CN5CCN(C(=O)CC(F)(F)F)CC5)ccn4)[nH]c3c2)c1Cl	cell-free assay	competition with immobilised ligand	1 µM	100%
O=C(c1ccc(Nc2nccc(-c3cc4ccccc4s3)n2)cc1)N1CCC(N2CCCC2)CC1	binding	competition with immobilised ligand	1 µM	31%
COc1cnc(Nc2cccc(S(N)(=O)=O)c2)nc1N1CCN(c2ccccc2)CC1	binding	competition with immobilised ligand	1 µM	100%
C[C@@H]1CCN(c2nccc(-c3cnn4ncccc34)n2)C1	binding	–	1 µM	74%
O=C(Nc1c[nH]nc1C(=O)NC1CCNCC1)c1cc(F)cc(F)c1	binding	competition with immobilised ligand	1 µM	100%
c1cnn2ncc(-c3ccnc(N4CCC45COC5)n3)c2c1	binding	–	1 µM	91%
CNC(=O)Nc1ccc2c(c1)[C@@]1(CC2)OC(=O)N(CC(=O)N(Cc2ccc(F)cc2)[C@@H](C)C(F)(F)F)C1=O	cell-free assay	competition with immobilised ligand	1 µM	57%
Nc1ncc2c(n1)-c1c([nH]c3ccc(C#CC4CC4)cc13)CCCC2	binding	competition with immobilised ligand	1 µM	85%
O=C(NCCCN1CCOCC1)c1ccc(Nc2ncc(Cl)c(-c3ccc(Cl)s3)n2)cc1	binding	competition with immobilised ligand	1 µM	17%
F[C@@H]1CCN(c2nccc(-c3cnn4ncccc34)n2)C1	binding	–	1 µM	100%
C[C@@H](c1ccc(-n2cnc3c(N)ncnc32)cc1)N1CCc2nn(C)c(Cc3ccccc3)c2C1=O	binding	competition with immobilised ligand	0.1 µM	100%
Cc1nc(N2CC[C@@H](O)C2)ncc1-c1cc(C(F)(F)F)cc2[nH]ncc12	cell-free assay	competition with immobilised ligand	1 µM	100%
FC(F)(F)Oc1cccc(-c2cnc3ccc(-c4ccncc4)nn23)c1	cell-free assay	competition with immobilised ligand	5 µM	80%
CN(CCCC(F)(F)F)c1nccc(-c2cnn3ncccc23)n1	binding	–	1 µM	100%
Cc1c(NC(=O)c2cc(C(N)=O)nc3cc(F)ccc23)c(C(F)(F)F)nn1Cc1ccc(C(C)(C)C)cc1	cell-free assay	competition with immobilised ligand	1 µM	100%
O=C(c1ccc(Nc2ncc(Cl)c(-c3ccc(Cl)s3)n2)cc1)N1CCC(N2CCCC2)CC1	binding	competition with immobilised ligand	1 µM	8.2%
CC(=O)c1c(NS(C)(=O)=O)c2cc(-c3ccc(Cl)cc3)c(-c3ccc(Cl)cc3Cl)nc2n(C)c1=O	cell-free assay	competition with immobilised ligand	1 µM	85%
COc1ccnn2ncc(-c3ccnc(N(C)C)n3)c12	binding	–	1 µM	79%
Cc1c(NC(=O)c2cc(C(N)=O)nc3cc(F)ccc23)c(C(F)(F)F)nn1Cc1ccc(C#N)cc1	cell-free assay	competition with immobilised ligand	1 µM	100%
N[C@H]1CCN(c2nccc(-c3cnn4ncccc34)n2)C1	binding	–	1 µM	100%
CCC(=O)N[C@@H]1CC[C@H](C(=O)N(C)c2ccc(-c3nc4ccccc4o3)cc2)C1	cell-free assay	competition with immobilised ligand	1 µM	74%
c1cncc(-c2cccc(Nc3nccc(NC4CCCCC4)n3)c2)c1	binding	competition with immobilised ligand	10 µM	23%
